# Compound activity from PubChem BioAssay.
# Shown are actives, neighbours in structure and some others; about 3.7% of the full set was active somewhere.
# CHO parental Ca: ATP-evoked calcium signal inhibitors, parental CHO, primary screen, counter-screen for OX1R antagonist project, cell-based, fluorescence, Fluo-8 calcium dye; hit rate 0.63% among 330,000; parental CHO-K1, ATP-induced calcium, Fluo-8 fluorescence; inhibition, % at 5.6 µM;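 active means inhibition above that plate's mean sample inhibition plus 3 SD, cut at about 26% in these data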;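 further: 0% = ATP-challenged DMSO wells and 100% = DMSO wells without ATP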
#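 Assay system – parental CHO cells · Reagent – ATP stimulus · Detection – intracellular calcium via Fluo-8 no-wash fluorescent dye · Evaluation – percent inhibition of ATP-evoked calcium rise, normalized to controls · Controls – ATP wells versus no-ATP DMSO wells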
# EP2 antag: human EP2 receptor antagonists, primary screen, TR-FRET cAMP, C6 glioma cells; C6 glioma cells expressing human EP2; cells stimulated with saturating PGE2; inhibition, % at 25 µM; hit rate 0.52% among 260,000;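 active means percent inhibition above 40 after rounding to a whole number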;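 further: rat C6 glioma host cells with rolipram phosphodiesterase inhibitor present; the protocol text gives 20 µM as final concentration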
# Target sequence (P43116 whole entry, looked up): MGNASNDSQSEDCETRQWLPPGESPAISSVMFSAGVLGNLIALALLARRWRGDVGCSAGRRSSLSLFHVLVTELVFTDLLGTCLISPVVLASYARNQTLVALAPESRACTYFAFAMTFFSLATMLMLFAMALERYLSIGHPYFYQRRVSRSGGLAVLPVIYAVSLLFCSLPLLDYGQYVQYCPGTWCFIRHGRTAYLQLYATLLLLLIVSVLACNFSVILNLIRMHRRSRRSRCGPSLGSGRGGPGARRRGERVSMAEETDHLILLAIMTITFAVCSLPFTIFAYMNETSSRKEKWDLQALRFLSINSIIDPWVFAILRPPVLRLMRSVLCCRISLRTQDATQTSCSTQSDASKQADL
# OX1R antag-1: OX1R (HCRTR1) antagonists, primary screen, fluorescence, CHO/OX1R cells, Fluo-8 calcium, orexin A; AID 434989, 2010; Fluo-8 calcium fluorescence; Orexin/Hypocretin receptor type 1 (Homo sapiens), O43613; hit rate 0.43% among 330,000; inhibition, % at 5 µM;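 active means inhibition above its plate's threshold, mean inhibition of all tested compounds on the plate plus 3 SD, cut at about 37% in these data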;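 further: 0% = orexin A challenge wells and 100% = SB-334867-A antagonist wells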
# EP2 modulator: EP2 receptor modulators, cAMP readout, primary screen, cell-based, HTRF cAMP, PGE2 stimulation. EP2-expressing cells, cAMP HTRF FRET, PGE2 co-stimulation. induction, % at 25 µM. Prostaglandin E2 receptor EP2 subtype (Homo sapiens), P43116. hit rate 0.83% among 260,000;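 active means compounds whose cAMP rise, as percent of the full-agonist control response, exceeds 60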;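 further: rat C6 glioma line stably carrying human EP2 under a CMV promoter; the protocol text gives 20 µM as final concentration; 100% = response of wells given 1 µM PGE2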
# OX1R antag-2: antagonists of human orexin 1 receptor (OX1R) | Orexin/Hypocretin receptor type 1 (Homo sapiens), O43613 | OX1R-expressing cells, FRET antagonist read-out | inhibition, % at 6.6 µM | hit rate 1.8% among 330,000; in the data active means inhibition mostly above about 38%, no sharp cut-off; inactive means mostly below about 40%;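 further: 0% = agonist challenge alone and 100% = reference antagonist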
# GPR7 antag: GPR7 receptor antagonists, primary screen, cell-based, fluorescence, single concentration; Neuropeptides B/W receptor type 1 (Homo sapiens), P48145; GPR7-expressing cells, fluorescence antagonist assay; inhibition, % at 4.4 µM; hit rate 1.1% among 290,000; AID 1861, 2009; in the data active means inhibition above about 16%, passing the limit was not always enough;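 further: cells stimulated with the agonist NPW; 0% = agonist with vehicle and 100% = vehicle without agonist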
# EP2 confirm: cAMP induction in EP2, EP4, beta2-AR and parental cells, confirmation, counter-screen for EP2 modulator project, cell-based, five parallel assays, C6 glioma, HEK293; shares compounds with EP2 modulator; cAMP HTRF induction; plus low (about EC15) PGE2 agonist; calls only at 20 µM (by protocol); hit rate 47% among 1,300; AID 1080, 2008;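 active means cAMP induction above 50% in the main assay while under 30% in all four parallel counter assays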;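 further: rat C6 glioma cells stably expressing human EP2 receptor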
# * = called active by the depositor; i = inactive; . = no result given; + = active, no number; ! = repeats disagree.
SMILES,CHO parental Ca,EP2 antag,OX1R antag-1,EP2 modulator,OX1R antag-2,GPR7 antag,EP2 confirm
CN(C)S(=O)(=O)c1ccc(C(=O)OCC(=O)Nc2ccccc2OC(F)F)cc1,-5,3,-2,-1,5,-6,.
COc1ccc(CN(C)S(=O)(=O)c2nnc(NC(=O)c3ccc(C)cc3)s2)cc1OC,-11,.,-29,.,10,1,.
C/C(CCC12CC3CC(CC(C3)C1)C2)=N\NC(N)=S,-9,11,-20,38,7,-2,.
CCOC(=O)CCCCCCCCCCCCC1C=CCC1 (stereo unspecified),.,10,.,54,.,.,+
Cn1cccc1/C=C1\SC(=Nc2ccccc2)NC1=O,-30,7,-14,-3,15,6,.
CC1(c2ccccc2)CC(C)(C)N(C(=O)C2CCCO2)c2ccccc21 (stereo unspecified),-37,-1,39,69*,24,10,+
CCOC(=O)C1=NN(c2cccc(C)c2)C2(S1)SC(C(C)=O)=C(C)N2c1ccccc1 (stereo unspecified),-21,2,-34,78*,13,-1,+
CC1=C(/C=C/C(C)=C/C=C/C(C)=C/C(=O)O)C(C)(C)CCC1,1,14,5,62*!,12,-2,+
COc1ccc(N2CCN(c3nc4c(c(=O)[nH]c(=O)n4C)n3Cc3cccc(C)c3)CC2)cc1,-7,7,-10,70*,2,-16,i
COc1cccc(C2=NN(C(=O)c3cccs3)C(O)(C(F)(F)F)C2)c1 (stereo unspecified),-41,9,-34,86*,23,6,+
CCn1c(N2CCN(C(=S)NCC(C)C)CC2)nc2ccccc21,-7,18,-12,-12,0,-4,.
C=CCSc1nc2ccccc2c(=O)n1Cc1ccco1,.,6,.,70*,.,.,i
O=[N+]([O-])c1ccc(NCCOc2ccccc2Cl)nc1,-7,.,-16,.,8,16,.
CCc1ccccc1NC1c2ccccc2C(=O)N1c1cc(C)ccn1 (stereo unspecified),-16,9,-35,81*,19,-2,i
Cc1ccc(C(=O)Nc2ccc3c(c2)OCO3)cc1,-11,8,-19,-3,10,-8,.
CCOC(=O)NNC(=O)C12CC3CC(CC(C3)C1)C2,-7,-1,-1,0,1,-11,.
O=C(Nc1cccc2ncccc12)c1cc(Br)ccc1Cl,-27,.,-32,.,-8,-4,.
O=C(Nc1ccc(Cc2ccc(NC(=O)N3CCOCC3)cc2)cc1)N1CCOCC1,-7,7,7,-9,12,-5,.
Cc1ccc(S(=O)(=O)NCC(=O)N(c2ccccc2)C(C(=O)NCc2ccccc2)c2ccco2)cc1 (stereo unspecified),-39,7,-21,68*,22,-18,i
CSc1ccccc1NC(=O)c1ccc(N2CC3CC(C2)c2cccc(=O)n2C3)c(NC(=O)c2ccncc2)c1 (stereo unspecified),-18,.,-22,.,0,-10,.
COc1ccc(N=C2SC(C(=O)N3CCN(c4ccc([N+](=O)[O-])cc4)CC3)CC(=O)N2C)cc1 (stereo unspecified),-6,17,-10,-65,9,-2,.
COc1ccc(C(=O)CSc2n[nH]c(=O)[nH]c2=O)cc1,9,2,-15,21,13,-1,.
Cc1ccccc1OCc1nc2ccccc2c(=O)n1/N=C/c1ccco1,-19,17,-15,67*,15,-4,i
COc1ccc(NC(=O)Cc2ccccc2)cn1,-4,9,-4,17,4,-4,.
OC(CNCc1ccc(Cl)cc1)(c1ccccc1)c1ccc(F)cc1 (stereo unspecified),-31,3,-35,34,19,2,.
SMILES,CHO parental Ca,EP2 antag,OX1R antag-1,EP2 modulator,OX1R antag-2,GPR7 antag,EP2 confirm
CCC(c1nnnn1Cc1ccco1)N(Cc1cc2cc(C)cc(C)c2[nH]c1=O)CC1CCCO1 (stereo unspecified),-25,13,-17,82*,23,3,i
O=C(Cc1ccc(Cl)cc1)Nc1ccccc1Sc1ccccc1,-23,3,-41,75*,18,-6,+
CCOC(=O)c1c(N)sc2c1CCC(CC)C2 (stereo unspecified),-25,11,-9,66*,14,-7,i
O=C(OCC(=O)N1CCCC1)c1cc(Cl)ccc1[N+](=O)[O-],-10,.,-3,.,54,-4,.
COc1cccc(C(=O)NNC(=O)C2CC(C)=C(C)CC2C(=O)O)c1 (stereo unspecified),-11,8,-8,21,16,2,.
CC1(c2cc([N+](=O)[O-])cc([N+](=O)[O-])c2)CC(C)(C)N(C(=O)c2ccccc2)c2ccccc21 (stereo unspecified),-41,10,-26,74*,8,-24,i
CCCn1c(-c2cccs2)nc2c1c(=O)[nH]c(=O)n2Cc1ccccc1,-25,0,-32,72*,4,-9,+
CCc1c(C)nc2ccc(Br)cc2c1SCCC#N,-39,12,-38,65*,20,4,i
CC(=C1C(=O)c2ccccc2C1=O)N1CCN(C/C=C/c2ccccc2)CC1,-8,5,-11,-1,29,0,.
CCOc1ccccc1NC1c2ccccc2C(=O)N1c1ccc(C)cn1 (stereo unspecified),-21,5,-21,81*,2,-4,i
COc1cccc(N(C(=O)Cn2nnc(-c3ccc(F)cc3)n2)C(C)C(=O)NC2CCCC2)c1 (stereo unspecified),.,15,.,19,.,.,.
Clc1ccc(Cl)c(-c2ccc(/C=N/c3ncn[nH]3)o2)c1,5,30,5,71*,2,5,i
CCOC(=O)C1CCCN(c2c(C(=O)c3ccccc3)cnc3ccc(OC)cc23)C1 (stereo unspecified),-39,7,-50,68*,10,-15,i
CC(C)NC(=S)N/N=C1\CCCCC1C1CCCCC1 (stereo unspecified),-13,0,-23,81*,11,-11,+
C=CCSc1nccc(-c2cc(Cl)sc2Cl)n1,-1,17,-8,67*,25,-5,i
CCCn1c(=O)[nH]c(=O)c2c1nc(-c1ccccc1OC(F)F)n2CCOC,-11,2,-26,84*,16,-8,i
CCOC(=O)c1c(-c2cccs2)csc1NC(=O)COC(=O)c1c(C)noc1C,3,2,15,69*,20,-4,+
CCC1Oc2ccc(C)cc2N(Cc2cccc(C)c2)C1=O (stereo unspecified),-32,6,-29,75*,10,0,+
